Assay [1] has as its system Influenza A virus. As to the kind of experiment: Antiviral activity against Influenza A virus (A/California/04/2009(H1N1)) infected in MDCK cells from ATCC assessed as log reduction in viral titer at 1.6 uM after 24 hrs by immunofluorescent assay. It is filed as functional. A digest of the protocol:
(§1)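 Yield reduction in MDCK-ATCC or MDCK-Mill Hill cells infected at MOI ∼0.01. Adsorption 1 h at 4°C, washed, then DMEM with 2 μg/ml TPCK-trypsin and drug. At 24 h, supernatants were titrated by immunofluorescent focus assay on MDCK cells with anti-NP monoclonals and FITC secondary. Titres as log10 FFU per 100 μl; detection limit <10 FFU. Quadruplicate, mean ± SD.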

The subject of assay [2] is Influenza A virus. As to the kind of experiment: Antiviral activity against Influenza A virus (A/Mexico/4604/2009(H1N1)) infected in MDCK cells from ATCC assessed as log reduction in viral titer at 1.6 uM after 24 hrs by immunofluorescent assay. It is filed as functional. A digest of the protocol:
as §1

Assay [3] deals with Influenza A virus. In words: Antiviral activity against Influenza A virus (A/California/04/2009(H1N1)) infected in MDCK cells from Mill Hill assessed as log reduction in viral titer at 1.6 uM after 24 hrs by immunofluorescent assay. It is filed as functional. The gist of the method:
as §1

For assay [4], the system named is Influenza A virus. In words: Antiviral activity against Influenza A virus (A/Mexico/4604/2009(H1N1)) infected in MDCK cells from Mill Hill assessed as log reduction in viral titer at 1.6 uM after 24 hrs by immunofluorescent assay. It is filed as functional. The gist of the method: as §1
Assay [5] deals with Influenza A virus. As to the kind of experiment: Antiviral activity against sInfluenza A virus (A/California/04/2009(H1N1)) infected in MDCK cells from ATCC assessed as log reduction in viral titer at 4.7 uM after 24 hrs by immunofluorescent assay. In kind it is functional. A digest of the protocol: (§2)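 MDCK cells (ATCC or Mill Hill) infected with 2009 pandemic H1N1 at MOI ~0.01, 1 h adsorption at 4°C, washed. DMEM with 2 μg/ml TPCK-trypsin plus drug for 24 h at 37°C. Supernatants titrated on MDCK cells by focus formation: methanol/acetic acid fixation, anti-nucleoprotein MAbs, FITC secondary, foci counted. Titre as log10 FFU per 100 μl; detection limit <10 FFU; quadruplicate wells.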

In assay [6] the test system is Influenza A virus. In words: Antiviral activity against Influenza A virus (A/Mexico/4604/2009(H1N1)) infected in MDCK cells from ATCC assessed as log reduction in viral titer at 4.7 uM after 24 hrs by immunofluorescent assay. It is filed as functional. The gist of the method:
as §1

Assay [7] relates to Influenza A virus. As to the kind of experiment: Antiviral activity against sInfluenza A virus (A/Washington/29/2009(H1N1)) infected in MDCK cells from ATCC assessed as log reduction in viral titer at 4.7 uM after 24 hrs by immunofluorescent assay. In kind it is functional, Influenza A virus (A/Washington/29/2009(H1N1)). The gist of the method: as §2
Assay [8] has as its system Influenza A virus. In words: Antiviral activity against Influenza A virus (A/Illinois/10/2009(H1N1)) infected in MDCK cells from ATCC assessed as log reduction in viral titer at 4.7 uM after 24 hrs by immunofluorescent assay. It is filed as functional. The gist of the method: as §1
The subject of assay [9] is Influenza A virus. In words: Antiviral activity against sInfluenza A virus (A/California/04/2009(H1N1)) infected in MDCK cells from Mill Hill assessed as log reduction in viral titer at 4.7 uM after 24 hrs by immunofluorescent assay. It is filed as functional. A digest of the protocol:
as §2

Assay [10] relates to Influenza A virus. In words: Antiviral activity against Influenza A virus (A/Mexico/4604/2009(H1N1))infected in MDCK cells from Mill Hill assessed as log reduction in viral titer at 4.7 uM after 24 hrs by immunofluorescent assay. It is filed as functional. A digest of the protocol:
as §1

For assay [11], the system named is Influenza A virus. In words: Antiviral activity against sInfluenza A virus (A/Washington/29/2009(H1N1)) infected in MDCK cells from Mill Hill assessed as log reduction in viral titer at 4.7 uM after 24 hrs by immunofluorescent assay. It is filed as functional, Influenza A virus (A/Washington/29/2009(H1N1)). A digest of the protocol: as §2
Assay [12] relates to Influenza A virus. In words: Antiviral activity against Influenza A virus (A/Illinois/10/2009(H1N1)) infected in MDCK cells from Mill Hill assessed as log reduction in viral titer at 4.7 uM after 24 hrs by immunofluorescent assay. In kind it is functional. A digest of the protocol:
as §1

Assay [13] concerns Influenza A virus. As to the kind of experiment: Antiviral activity against sInfluenza A virus (A/California/04/2009(H1N1))infected in MDCK cells from ATCC assessed as log reduction in viral titer at 14.2 uM after 24 hrs by immunofluorescent assay. In kind it is functional. A digest of the protocol: as §2
Assay [14] relates to Influenza A virus. In words: Antiviral activity against Influenza A virus (A/Mexico/4604/2009(H1N1)) infected in MDCK cells from ATCC assessed as log reduction in viral titer at 14.2 uM after 24 hrs by immunofluorescent assay. It is filed as functional. A digest of the protocol: as §1
Assay [15] deals with Influenza A virus. In words: Antiviral activity against sInfluenza A virus (A/Washington/29/2009(H1N1)) infected in MDCK cells from ATCC assessed as log reduction in viral titer at 14.2 uM after 24 hrs by immunofluorescent assay. It is filed as functional, Influenza A virus (A/Washington/29/2009(H1N1)). The gist of the method: as §2
Assay [16] deals with Influenza A virus. As to the kind of experiment: Antiviral activity against Influenza A virus (A/Illinois/10/2009(H1N1)) infected in MDCK cells from ATCC assessed as log reduction in viral titer at 14.2 uM after 24 hrs by immunofluorescent assay. It is filed as functional. The gist of the method:
as §1

Assay [17] relates to Influenza A virus. In words: Antiviral activity against sInfluenza A virus (A/California/04/2009(H1N1)) infected in MDCK cells from Mill Hill assessed as log reduction in viral titer at 14.2 uM after 24 hrs by immunofluorescent assay. In kind it is functional. A digest of the protocol: as §2
In assay [18] the test system is Influenza A virus. In words: Antiviral activity against Influenza A virus (A/Mexico/4604/2009(H1N1)) infected in MDCK cells from Mill Hill assessed as log reduction in viral titer at 14.2 uM after 24 hrs by immunofluorescent assay. It is filed as functional. The gist of the method:
as §1

Assay [19] concerns Influenza A virus. In words: Antiviral activity against sInfluenza A virus (A/Washington/29/2009(H1N1))) infected in MDCK cells from Mill Hill assessed as log reduction in viral titer at 14.2 uM after 24 hrs by immunofluorescent assay. It is filed as functional, Influenza A virus (A/Washington/29/2009(H1N1)). The gist of the method: as §2
The subject of assay [20] is Influenza A virus. In words: Antiviral activity against Influenza A virus (A/Illinois/10/2009(H1N1)) infected in MDCK cells from Mill Hill assessed as log reduction in viral titer at 14.2 uM after 24 hrs by immunofluorescent assay. In kind it is functional. The gist of the method: as §1
In assay [21] the test system is Influenza A virus. As to the kind of experiment: Antiviral activity against sInfluenza A virus (A/California/04/2009(H1N1)) infected in MDCK cells from ATCC assessed as log reduction in viral titer at 42.7 uM after 24 hrs by immunofluorescent assay. In kind it is functional. A digest of the protocol: as §2
Assay [22] concerns Influenza A virus. In words: Antiviral activity against Influenza A virus (A/Mexico/4604/2009(H1N1)) infected in MDCK cells from ATCC assessed as log reduction in viral titer at 42.7 uM after 24 hrs by immunofluorescent assay. It is filed as functional. The gist of the method: as §1
In assay [23] the test system is Influenza A virus. As to the kind of experiment: Antiviral activity against sInfluenza A virus (A/Washington/29/2009(H1N1)) infected in MDCK cells from ATCC assessed as log reduction in viral titer at 42.7 uM after 24 hrs by immunofluorescent assay. In kind it is functional, Influenza A virus (A/Washington/29/2009(H1N1)). The gist of the method: as §2
The subject of assay [24] is Influenza A virus. In words: Antiviral activity against Influenza A virus (A/Illinois/10/2009(H1N1)) infected in MDCK cells from ATCC assessed as log reduction in viral titer at 42.7 uM after 24 hrs by immunofluorescent assay. In kind it is functional. A digest of the protocol:
as §1

The source of these data is ChEMBL document CHEMBL1671691 (Antimicrob Agents Chemother, 2010).

In the case of `NC(=O)c1nc(F)cnc1O` [FAVIPIRAVIR], the log10FFU in [1] stood at 2.7; in assay [2] it was 4.4; in [3], 4.1; in [4], 6.2; in assay [5] it was 1.8; in assay [6], 3.5. The log10FFU was determined as 3.9 in assay [7]; 4.4 in [8]; 3.6 in assay [9]; 6.2 in assay [10]; 4.7 in assay [11]; 3.8 in assay [12]. Further, the log10FFU is below 1 in [13]; 2.4 in [14]; 2.2 in assay [15]; 3.1 in assay [16]; 2.3 in assay [17]; 4.6 in [18]. Moreover, the log10FFU in [19] is 3.1; in [20] it was 1.8; in [21] it was below 1; in assay [22], 1.8; in [23] it was 1.8; in [24], 2.1.
